The source made the active and inactive calls. The rule behind the calls is not given here.
Columns and labels:
B16-F10 [1] = assay: Induction of apoptosis in mouse B16F10 cells assessed as necrotic cells at 30 uM after 24 hrs using annexin V-FITC/propidium iodide staining by flow cytometry; format: functional
Procedure, shortened: (§1)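 B16-F10 cells grown in DMEM with 4 mM L-glutamine, 1 mM pyruvate, 4.5 g/L glucose and 10% FBS. 300,000 cells/well were plated, then treated in DMSO after 24 h. Vehicle and medium-alone controls were included. Cells were detached with EDTA-trypsin, PBS-washed and set at 1 × 10^6 cells/mL in binding buffer. Annexin V-FITC/PI staining ran 15 min at room temperature in the dark, followed by flow cytometry within 1 h.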

B16-F10 [2] = assay: Induction of apoptosis in mouse B16F10 cells assessed as early/late apoptotic cells at 30 uM after 24 hrs using annexin V-FITC/propidium iodide staining by flow cytometry; format: functional; procedure, shortened: as §1
B16-F10 [3] = assay: Induction of apoptosis in mouse B16F10 cells assessed as total apoptosis at 20 uM after 48 hrs using annexin V-FITC/propidium iodide staining by flow cytometry; format: functional, cell-based
Procedure, shortened: (§2)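 B16-F10 cells in DMEM/10% FBS were plated at 300,000 cells/well, then treated 24 h later, in duplicate, in DMSO at […] for 24 or 48 h. Vehicle and medium controls were included. Annexin V-FITC/PI staining ran 15 min at room temperature in the dark. Total apoptosis (early + late) was read by flow cytometry as mean ± SD from two independent experiments.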

B16-F10 [4] = assay: Induction of apoptosis in mouse B16F10 cells at 30 uM after 24 hrs using annexin V-FITC/propidium iodide staining by flow cytometry; format: functional; procedure, shortened: as §1
B16-F10 [5] = assay: Induction of apoptosis in mouse B16F10 cells assessed as total apoptosis at 20 uM after 24 hrs using annexin V-FITC/propidium iodide staining by flow cytometry; format: functional; procedure, shortened: as §2
B16-F10 [6] = assay: Induction of apoptosis in mouse B16F10 cells assessed as total apoptosis at 1 uM after 24 hrs using annexin V-FITC/propidium iodide staining by flow cytometry; format: functional
Procedure, shortened: (§3)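 B16-F10 cells grown in DMEM with 4 mM L-glutamine, 1.5 g/L bicarbonate, 1 mM pyruvate, 4.5 g/L glucose, 10% FBS. Seeded at 300,000 cells/well in 6-well dishes, treated 24 h later with compound in DMSO. Vehicle and medium-only controls. Detached with EDTA-trypsin, PBS-washed, stained with annexin V-FITC and PI 15 min at room temperature in dark. Total apoptosis = early + late. Mean ± SD, two independent experiments.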

B16-F10 [7] = assay: Induction of apoptosis in mouse B16F10 cells assessed as total apoptosis at 1 to 10 uM after 24 hrs using annexin V-FITC/propidium iodide staining by flow cytometry; format: functional, cell-based; procedure, shortened: as §3
B16-F10 [8] = assay: Induction of apoptosis in mouse B16F10 cells assessed as total apoptosis at 1 to 10 uM after 48 hrs using annexin V-FITC/propidium iodide staining by flow cytometry; format: functional, cell-based; procedure, shortened: as §3

For `CC1(C)CC[C@]2(C(=O)OCc3ccccc3)CC[C@]3(C)C(=CC[C@@H]4[C@@]5(C)C=C(O)C(=O)C(C)(C)[C@@H]5CC[C@]43C)[C@@H]2C1`, the Activity (B16-F10 [1]) was under 10%, the Activity (B16-F10 [2]) was 80% and the Activity (B16-F10 [3]) was “Active”.

Compound `COC(=O)[C@]12CCC(C)(C)C[C@H]1C1=CC[C@@H]3[C@@]4(C)C[C@@H](O)C(=O)[C@](C)(CO)[C@@H]4CC[C@@]3(C)[C@]1(C)CC2` has an Activity (B16-F10 [1]) of under 10% and an Activity (B16-F10 [4]) of 30%.

With `CC1(C)CC[C@]2(C(=O)OCc3ccccc3)CC[C@]3(C)C(=CC[C@@H]4[C@@]5(C)C[C@H](O)[C@H](O)C(C)(C)[C@@H]5CC[C@]43C)[C@@H]2C1` [BENZYL AUGUSTATE] the Activity (B16-F10 [1]) was under 10%, the Activity (B16-F10 [2]) was 80% and the Activity (B16-F10 [3]) was “Active”.

For `CC1(C)CC[C@]2(C(=O)O)CC[C@]3(C)C(=CC[C@@H]4[C@@]5(C)CC(=O)[C@H](O)C(C)(C)[C@@H]5CC[C@]43C)[C@@H]2C1`, the Activity (B16-F10 [1]) was under 10%, the Activity (B16-F10 [2]) was 80% and the Activity (B16-F10 [3]) was “Active”.

Compound `CC1(C)CC[C@]2(C(=O)[O-])CC[C@]3(C)C(=CC[C@@H]4[C@@]5(C)C[C@@H](O)[C@H](O)C(C)(C)[C@@H]5CC[C@]43C)[C@@H]2C1.[Na+]` [SODIUM MASLINATE] has an Activity (B16-F10 [1]) of under 10%, an Activity (B16-F10 [2]) of 80% and an Activity (B16-F10 [5]) of 70%. It also gave an Activity (B16-F10 [6]) of 56.67%.

`CC1(C)CC[C@]2(C(=O)OCc3ccccc3)CC[C@]3(C)C(=CC[C@@H]4[C@@]5(C)C[C@@H](O)[C@H](O)C(C)(C)[C@@H]5CC[C@]43C)[C@@H]2C1` [BENZYL MASLINATE] was tested, and the Activity (B16-F10 [7]) was “Active”, the Activity (B16-F10 [8]) was “inactive” and the Activity (B16-F10 [1]) was under 10%. For the same compound, the Activity (B16-F10 [2]) was 80%, the Activity (B16-F10 [5]) was over 70% and the Activity (B16-F10 [3]) was “Active”. The Activity (B16-F10 [6]) was 87.5%.

`CC1(C)CC[C@]2(C(=O)OCc3ccccc3)CC[C@]3(C)C(=CC[C@@H]4[C@@]5(C)CC(=O)[C@H](O)C(C)(C)[C@@H]5CC[C@]43C)[C@@H]2C1` gave an Activity (B16-F10 [1]) of under 10%, an Activity (B16-F10 [2]) of 80% and an Activity (B16-F10 [5]) of over 70%. For the same compound, the Activity (B16-F10 [3]) was “Active”.

In the case of `CC1(C)CC[C@]2(C(=O)O)CC[C@]3(C)C(=CC[C@@H]4[C@@]5(C)C=C(O)C(=O)C(C)(C)[C@@H]5CC[C@]43C)[C@@H]2C1`, the Activity (B16-F10 [1]) is reported as under 10%, the Activity (B16-F10 [2]) is reported as 80% and the Activity (B16-F10 [3]) is reported as “Active”.

`CC(=O)O[C@H]1CC[C@]2(C)[C@H]3C[C@H](OC(C)=O)[C@]45OC(=O)[C@@]6(CCC(C)(C)C[C@H]64)CC[C@@]5(C)[C@]3(C)CC[C@H]2C1(C)C` showed an Activity (B16-F10 [1]) of under 10% and an Activity (B16-F10 [4]) of 30%.

In the case of `CC1(C)CC[C@]2(C#N)CC[C@]3(C)C(=CC[C@@H]4[C@@]5(C)C[C@@H](O)[C@H](O)C(C)(C)[C@@H]5CC[C@]43C)[C@@H]2C1`, the Activity (B16-F10 [7]) is reported as “Active”, the Activity (B16-F10 [8]) is reported as “inactive” and the Activity (B16-F10 [1]) is reported as under 10%. For the same compound, the Activity (B16-F10 [2]) was 80%, the Activity (B16-F10 [5]) was 70% and the Activity (B16-F10 [3]) was “Active”. It also gave an Activity (B16-F10 [6]) of 78.75%.

In the case of `CC1(C)CC[C@]2(C(N)=O)CC[C@]3(C)C(=CC[C@@H]4[C@@]5(C)C[C@@H](O)[C@H](O)C(C)(C)[C@@H]5CC[C@]43C)[C@@H]2C1`, the Activity (B16-F10 [1]) is reported as under 10%, the Activity (B16-F10 [2]) is reported as 80% and the Activity (B16-F10 [5]) is reported as 70%. The Activity (B16-F10 [3]) was “Active”.

For `CC1(C)CC[C@]2(CO)CC[C@]3(C)C(=CC[C@@H]4[C@@]5(C)C[C@@H](O)[C@H](O)C(C)(C)[C@@H]5CC[C@]43C)[C@@H]2C1`, the Activity (B16-F10 [1]) was under 10%.

Compound `CC1(C)CC[C@]2(CO)CC[C@]3(C)C(=CC[C@@H]4[C@@]5(C)C[C@H]6OC(C)(C)O[C@@H]6C(C)(C)[C@@H]5CC[C@]43C)[C@@H]2C1` has an Activity (B16-F10 [1]) of under 10%.

For `COC(=O)[C@]12CCC(C)(C)C[C@H]1[C@@](O)(/C=C\[C@@]13O[C@]1(C)CC[C@H]1C(C)(C)[C@@H](O)CC[C@@]13C)[C@](C)(O)CC2`, the Activity (B16-F10 [1]) was under 10% and the Activity (B16-F10 [4]) was 30%.

In the case of `CC1(C)CC[C@]2(C(=O)O)CC[C@]3(C)C(=CC[C@@H]4[C@@]5(C)C[C@@H](O)[C@H](O)C(C)(C)[C@@H]5CC[C@]43C)[C@@H]2C1`, the Activity (B16-F10 [3]) is reported as “Active”.

In the case of `CC(=O)O[C@@H]1C[C@]2(C)[C@H]3CC=C4[C@@H]5CC(C)(C)CC[C@]5(C#N)CC[C@@]4(C)[C@]3(C)CC[C@H]2C(C)(C)[C@H]1OC(C)=O`, the Activity (B16-F10 [7]) is reported as “Active”, the Activity (B16-F10 [8]) is reported as “inactive” and the Activity (B16-F10 [1]) is reported as under 10%. The Activity (B16-F10 [2]) was 80%, the Activity (B16-F10 [5]) was 70% and the Activity (B16-F10 [3]) was “Active”. It also gave an Activity (B16-F10 [6]) of 68.62%.

`C=C1CC[C@H]2C(C)(C)CCC[C@]2(C)/C1=C/CC1=C(C)CCC2(C(=O)OC)CCC(C)(C)C[C@@H]12` (single isomer, unassigned) gave an Activity (B16-F10 [1]) of under 10%.

Work on `CC(=O)O[C@@H]1C[C@]2(C)[C@H]3CC=C4[C@@H]5CC(C)(C)CC[C@]5(C(=O)O)CC[C@@]4(C)[C@]3(C)CC[C@H]2C(C)(C)[C@H]1OC(C)=O` yielded an Activity (B16-F10 [1]) of under 10%.

`CC(=O)O[C@H]1CC[C@]2(C)[C@H]3C[C@H](O)[C@]45OC(=O)[C@@]6(CCC(C)(C)C[C@H]64)CC[C@@]5(C)[C@]3(C)CC[C@H]2C1(C)C` was tested, and the Activity (B16-F10 [1]) was under 10%.

`COC(=O)[C@]12CCC(C)(C)C[C@H]1[C@]1(/C=C\[C@@]34O[C@]3(C)CC[C@H]3C(C)(C)[C@@H](O)CC[C@@]34C)O[C@@]1(C)CC2` showed an Activity (B16-F10 [1]) of under 10% and an Activity (B16-F10 [4]) of 30%.

`COC(=O)[C@]12CCC(C)(C)C[C@H]1C1=CC[C@@H]3[C@@]4(C)C=CC(=O)C(C)(C)[C@@H]4CC[C@@]3(C)[C@]1(C)CC2` gave an Activity (B16-F10 [1]) of under 10%.

Reference: ChEMBL document CHEMBL1914356, “Maslinic acid derivatives induce significant apoptosis in b16f10 murine melanoma cells” (2011)
